{"source": "paper PMC9532784", "about": "(Food Chemistry: X, 2022)", "system": "PDE4", "assay": "In vitro PDE4-inhibitory assay", "format": "biochemical", "details": "ratio of IC50 values", "in_short": "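Fluorescence-polarization kit. Test compound diluted in assay buffer containing 10 % DMSO (dilution solvent, not final), then added to reactions with PDE4 and 200 nM FAM-cAMP for 1 h at room temperature. Binding agent (1:99 in diluent) added for 30 min at RT with slow shaking; FP read at ex 485/em 528 nm. Triplicate per concentration; % activity = (FP−FPb)/(FPt−FPb)×100. IC50 from dose-response fit; ratios taken between IC50s.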", "data": [{"smiles": "C[C@@H]1O[C@@H](O[C@H]2C(=O)c3c(O)cc(O)cc3O[C@@H]2c2ccc(O)c(O)c2)[C@H](O)[C@H](O)[C@H]1O", "note": "[Astilbin]", "values": [{"measurement": "fold higher PDE4 inhibitory effect than isoastilbin", "setting": "versus isoastilbin", "value": 8.9, "unit": "fold"}, {"measurement": "fold higher PDE4 inhibitory effect than neoastilbin", "setting": "versus neoastilbin", "value": 2.9, "unit": "fold"}]}]}
